Test results as given in ChEMBL document CHEMBL3124940, “Design, synthesis and biological evaluation of D-ring opened galantamine analogs as multifunctional anti-Alzheimer agents” (Eur J Med Chem, 2014).
Activity calls are given as the source filed them. No cut-off for these calls is given here.

What was measured:
Rattus norvegicus [1] = assay: Toxicity in Wistar rat assessed as lipidperoxidation product level in kidney at 6 umol/100 g body weight, ip by fluorometric analysis relative to control; type: organism-based; details: in vivo
Outline: (§1)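 Rats dosed i.p.; tissues taken after 24 h. For GSH/GSSG, tissue homogenized in 11 volumes of 0.2 M sodium phosphate (5 mM EDTA, pH 8.0) plus 4 volumes of 25% metaphosphoric acid and centrifuged 12 000 × g, 4 °C, 30 min; supernatant read photometrically (GSH) or fluorometrically (GSSG). Lipid peroxidation products measured as TBARS in 19-volume ice-cold saline homogenates, fluorometrically.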

Rattus norvegicus [2] = assay: Toxicity in Wistar rat assessed as lipidperoxidation product level in kidney at 1 umol/100 g body weight, ip by fluorometric analysis relative to control; type: organism-based; details: in vivo; outline: as §1
Rattus norvegicus [3] = assay: Toxicity in Wistar rat assessed as total glutathione level in kidney at 6 umol/100 g body weight, ip by fluorometric analysis relative to control; type: organism-based; details: in vivo; outline: as §1
Rattus norvegicus [4] = assay: Toxicity in Wistar rat assessed as total glutathione level in kidney at 1 umol/100 g body weight, ip by fluorometric analysis relative to control; type: organism-based; details: in vivo; outline: as §1
Rattus norvegicus [5] = assay: Toxicity in Wistar rat assessed as GSSG level in kidney at 1 umol/100 g body weight, ip by fluorometric analysis relative to control; type: organism-based; details: in vivo; outline: as §1
Rattus norvegicus [6] = assay: Toxicity in Wistar rat assessed as GSH level in kidney at 6 umol/100 g body weight, ip by fluorometric analysis relative to control; type: organism-based; details: in vivo
Rattus norvegicus [7] = assay: Toxicity in Wistar rat assessed as GSSG level in brain at 6 umol/100 g body weight, ip by fluorometric analysis relative to control; type: organism-based; details: in vivo; outline: as §1
Rattus norvegicus [8] = assay: Toxicity in Wistar rat assessed as brain weight at 6 umol/100 g body weight, ip relative to control; type: organism-based; details: in vivo
Rattus norvegicus [9] = assay: Toxicity in Wistar rat assessed as brain weight at 1 umol/100 g body weight, ip relative to control; type: organism-based; details: in vivo
Rattus norvegicus [10] = assay: Toxicity in Wistar rat assessed as ethoxyresorufin-O-deethylation activity in liver measured as resorufin level at 6 umol/100 g body weight, ip by fluorometric analysis relative to control; type: organism-based; details: in vivo
Outline: (§2)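 Rats dosed i.p.; after 24 h, liver homogenized 1:3 w/v in 0.1 M sodium phosphate pH 7.4 and centrifuged at 9000 × g, 4 °C, 20 min. Supernatant protein determined by the Biuret method. Ethoxyresorufin-O-deethylation measured fluorometrically as resorufin formed.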

Rattus norvegicus [11] = assay: Toxicity in Wistar rat assessed as ethoxyresorufin-O-deethylation activity in liver measured as resorufin level at 1 umol/100 g body weight, ip by fluorometric analysis relative to control; type: organism-based; details: in vivo; outline: as §2
Rattus norvegicus [12] = assay: Toxicity in Wistar rat assessed as ethoxycoumarin-O-deethylation activity in liver measured as 7-hydroxycoumarin level at 6 umol/100 g body weight, ip by fluorometric analysis relative to control; type: organism-based; details: in vivo
Rattus norvegicus [13] = assay: Toxicity in Wistar rat assessed as ethoxycoumarin-O-deethylation activity in liver measured as 7-hydroxycoumarin level at 1 umol/100 g body weight, ip by fluorometric analysis relative to control; type: organism-based; details: in vivo
Rattus norvegicus [14] = assay: Toxicity in Wistar rat assessed as protein content in liver at 6 umol/100 g body weight, ip by Biuret method relative to control; type: organism-based; details: in vivo; outline: as §2
Rattus norvegicus [15] = assay: Toxicity in Wistar rat assessed as total glutathione level in liver at 1 umol/100 g body weight, ip by fluorometric analysis relative to control; type: organism-based; details: in vivo; outline: as §1
Rattus norvegicus [16] = assay: Toxicity in Wistar rat assessed as GSH level in liver at 6 umol/100 g body weight, ip by fluorometric analysis relative to control; type: organism-based; details: in vivo
Rattus norvegicus [17] = assay: Toxicity in Wistar rat assessed as liver weight at 1 umol/100 g body weight, ip relative to control; type: organism-based; details: in vivo
Rattus norvegicus [18] = assay: Toxicity in Wistar rat assessed as body weight at 1 umol/100 g body weight, ip relative to control; type: organism-based; details: in vivo
Rattus norvegicus [19] = assay: Antialzheimer activity in Wistar rat scopolamine-induced cognition impairment model assessed as decrease in amount of errors plus baits not found during exploration at 1 umol/100 g body weight, ip treated for 5 mins prior to scopolamine-challenge measured after 20 to 120 mins by eight-arm radial maze test; type: functional, organism-based
Outline: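 Female 60-day-old Wistar rats (Han:Wist) trained in an eight-arm radial maze to error-free trials under 60 s on three consecutive days; each animal served as its own control. Test agent given i.p. in saline 5 min before scopolamine (0.05 mg/100 g b. wt., i.p. in saline). Errors plus baits not found after 10 min, and total searching time, recorded before and 20, 60, 120 min after scopolamine; n = 14, mean ± SEM.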

[20] = molecular target: Amyloid-beta precursor protein (Homo sapiens) (UniProt P05067); assay: Inhibition of amyloid beta (1 to 42) aggregation (unknown origin) at 5 uM after 1 hr by thioflavin T fluorescence assay
Outline: (§3)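 Aβ42 stock (200 µM in DMSO) centrifuged 12,000 rpm for 10 min; supernatant used. Compound (2 µL of 0.2–4.0 mM DMSO stock) and 2 µL Aβ42 stock added to 76 µL PBS pH 7.4, incubated 1 h at room temperature. 80 µL of 5 µM ThT in 50 mM glycine-NaOH pH 8.5 then added; fluorescence read at excitation 430 nm, emission 488 nm.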

[21] = molecular target: Amyloid-beta precursor protein (Homo sapiens) (UniProt P05067); assay: Inhibition of amyloid beta (1 to 42) aggregation (unknown origin) at 100 uM after 1 hr by thioflavin T fluorescence assay relative to control; outline: as §3
[22] = molecular target: Amyloid-beta precursor protein (Homo sapiens) (UniProt P05067); assay: Inhibition of amyloid beta (1 to 42) aggregation (unknown origin) after 1 hr by thioflavin T fluorescence assay; outline: as §3
[23] = molecular target: Amyloid-beta precursor protein (Homo sapiens) (UniProt P05067); assay: Inhibition of amyloid beta (1 to 42) aggregation (unknown origin) at 50 uM after 6 days by atomic force microscopic analysis
Outline: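 Compound (2.5 µL of 1.0 mM) and 2.5 µL of 200 µM Aβ42 added to 45 µL PBS (20% TFE, pH 7.4); the control lacks compound. Incubated 37 °C for 6 days, then 3 µL deposited on freshly cleaved mica for 5 min, blown dry and imaged by atomic force microscopy.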

PC-12 = assay: Neuroprotective activity in rat PC12 cells assessed as decrease in amyloid beta (1 to 42)-induced cytotoxicity after 24 hrs by MTT assay; type: functional, cell-based
Outline: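 PC12 cells in F-12 with 10% FBS at 37 °C, 5% CO2, plated at 2000 cells/well and grown 24 h. Compound added (final 0.008–10 µM, DMSO below 0.5%) with Aβ42 (final 5 µM), 24 h at 37 °C. Aβ42 prepared by HFIP treatment, dried, taken up to 100 µM in F-12 and held 4 °C for 24 h. MTT for 4 h, DMSO solubilization, read at 540 nm; reported as % of control, three independent trials, mean ± SEM.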

Rattus norvegicus [24] = assay: Toxicity in Wistar rat assessed as change in movement at 1 umol/100 g body weight, ip; type: organism-based; details: in vivo

Amyloid-beta precursor protein (Homo sapiens), sequence (P05067 whole entry): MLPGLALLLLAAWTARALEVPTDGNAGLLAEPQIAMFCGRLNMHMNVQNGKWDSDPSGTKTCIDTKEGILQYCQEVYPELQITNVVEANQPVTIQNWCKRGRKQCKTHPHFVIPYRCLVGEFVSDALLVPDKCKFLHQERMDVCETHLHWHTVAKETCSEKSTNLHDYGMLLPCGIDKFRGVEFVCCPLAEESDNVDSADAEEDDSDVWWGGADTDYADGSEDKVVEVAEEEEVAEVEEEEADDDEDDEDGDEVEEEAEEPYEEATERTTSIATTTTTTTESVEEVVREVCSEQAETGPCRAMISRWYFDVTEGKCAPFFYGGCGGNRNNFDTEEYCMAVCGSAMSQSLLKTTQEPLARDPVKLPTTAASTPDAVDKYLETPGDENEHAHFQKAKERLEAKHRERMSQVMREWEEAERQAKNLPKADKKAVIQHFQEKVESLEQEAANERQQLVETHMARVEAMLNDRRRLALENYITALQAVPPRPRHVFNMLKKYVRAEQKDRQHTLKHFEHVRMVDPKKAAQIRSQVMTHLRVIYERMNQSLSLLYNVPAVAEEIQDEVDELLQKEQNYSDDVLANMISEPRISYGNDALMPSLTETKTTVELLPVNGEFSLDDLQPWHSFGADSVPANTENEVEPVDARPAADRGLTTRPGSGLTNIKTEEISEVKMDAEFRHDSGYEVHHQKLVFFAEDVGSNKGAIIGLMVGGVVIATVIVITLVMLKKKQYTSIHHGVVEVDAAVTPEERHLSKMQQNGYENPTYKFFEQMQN

Question: Which results are given for `COc1ccc2c(c1)oc1cccc(CN(C(=O)CCO[N+](=O)[O-])C(C)C)c12`?
Answer: Activity (Rattus norvegicus [1]): 96.2 nmol/g; Activity (Rattus norvegicus [2]): 93.2 nmol/g; Activity (Rattus norvegicus [3]): 1800 µg/g; Activity (Rattus norvegicus [4]): 1783 µg/g; Activity (Rattus norvegicus [5]): 161 µg/g; Activity (Rattus norvegicus [6]): 1483 µg/g; Activity (Rattus norvegicus [7]): 79.1 µg/g; Activity (Rattus norvegicus [8]): 1.87 g; Activity (Rattus norvegicus [9]): 1.95 g; Activity (Rattus norvegicus [10]): 121 pmol/mg/min; Activity (Rattus norvegicus [11]): 114 pmol/mg/min; Activity (Rattus norvegicus [12]): 178 pmol/mg/min; Activity (Rattus norvegicus [13]): 187 pmol/mg/min; Activity (Rattus norvegicus [14]): 64.7 mg/mL; Activity (Rattus norvegicus [15]): 3365 µg/g; Activity (Rattus norvegicus [16]): 2482 µg/g; Activity (Rattus norvegicus [17]): 7.6 g; Activity (Rattus norvegicus [18]): 264 g; Activity (Rattus norvegicus [19]): Active; inhibition [20]: inactive; inhibition [21]: 25%; inhibition [22]: Dose-dependent effect; inhibition [23]: Active; Activity (PC-12): Dose-dependent effect; Activity (Rattus norvegicus [24]): Non-toxic
